Measured values from ChEMBL document CHEMBL5331127, “Discovery of ARD-2051 as a Potent and Orally Efficacious Proteolysis Targeting Chimera (PROTAC) Degrader of Androgen Receptor for the Treatment of Advanced Prostate Cancer” (J Med Chem, 2023).
Active and inactive are the calls of the source. The rule behind the calls is not given here.

Legend:
[1] = Drug concentration in ICR mouse plasma at 10 mg/kg, po measured after 6 hrs; format: ADME, organism-based
In short: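 Mice given a single 10 mg/kg dose by oral gavage, 3 mice per time point. Plasma drug levels measured at 1, 3, 6 and 24 h; mean ± SD reported.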

[2] = target: Cytochrome P450 2C9 (Homo sapiens, UniProt P11712); assay: Inhibition of CYP2C9 in human liver microsomes preincubated for 5 mins followed by NADPH addition and measured after 10 mins by LC/MS analysis; format: ADME, Microsome
[3] = target: Voltage-gated inwardly rectifying potassium channel KCNH2 (Homo sapiens, UniProt Q12809); assay: Inhibition of human ERG expressed in HEK293 cells by whole cell patch clamp assay; format: toxicity, cell-based
In short: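 Manual whole-cell patch clamp at room temperature on HEK293 cells stably expressing hERG. Compound tested at 3 and 30 μM in duplicate; terfenadine as positive control.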

[4] = test system: LNCaP; assay: Growth inhibition in human LNCaP cells incubated for 4 days by WST-8 assay; format: functional, cell-based; conditions: 96 h
[5] = test system: Mus musculus; assay: In vivo induction of androgen receptor degradation in human VCaP cells xenografted in CB17 SCID mouse at 12.5 mg/kg, po measured upto 24 hrs by […] analysis; format: functional, organism-based
[6] = target: Androgen receptor (Homo sapiens) (UniProt P10275); assay: In vivo induction of androgen receptor degradation in human VCaP cells xenografted in CB17 SCID mouse assessed as reduction in AR protein level at 12.5 mg/kg, po measured after 24 hrs by Western blotting analysis; parameters: scale not given: the % may be the effect or the level left
[7] = target: Androgen receptor (Homo sapiens) (UniProt P10275); assay: In vivo induction of androgen receptor degradation in human VCaP cells xenografted in CB17 SCID mouse assessed as reduction in AR protein level at 12.5 mg/kg, po measured after 6 hrs by […] analysis; parameters: scale not given: the % may be the effect or the level left
[8] = target: Cytochrome P450 3A4 (Homo sapiens, UniProt P08684); assay: Inhibition of CYP3A4 in human liver microsomes using testosterone as substrate preincubated for 5 mins followed by NADPH addition and measured after 5 mins by LC/MS analysis; format: ADME, Microsome
[9] = Clearance in ICR mouse at 2 mg/kg, iv measured upto 24 hrs by LC-MS/MS analysis; format: ADME, organism-based; conditions: in vivo
In short: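 Male ICR mice (2 mg/kg), male SD rats (1 mg/kg) or male Beagle dogs (1 mg/kg) given a single intravenous dose in 10% PEG400 + 90% PBS adjusted to pH 8.0 with NaOH.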

[10] = test system: Mus musculus; assay: In vivo induction of androgen receptor degradation in human VCaP cells xenografted in CB17 SCID mouse assessed as reduction in FKBP5 mRNA level at 12.5 mg/kg, po measured after 6 to 24 hrs by qRT-PCR analysis; format: functional, organism-based; conditions: time 6-24 hrs
[11] = Toxicity in CB17 SCID mouse assessed as weight loss at 3.75 to 30 mg/kg, po; format: organism-based; conditions: in vivo, dose 3.75-30 mg/kg
In short: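 SCID mice bearing VCaP xenografts dosed by oral gavage once daily for 21 days. Body weight and signs of toxicity monitored throughout.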

[12] = Drug concentration in CB17 SCID mouse tumor xenografted with human VCaP cells at 12.5 mg/kg, po measured after 24 hrs by LC-MS/MS analysis; format: ADME, organism-based, Neoplasm; conditions: read-out: Ct
In short: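 SCID mice bearing one VCaP tumour each given a single oral 12.5 mg/kg dose in 100% PEG200. Plasma and tumour tissue collected at 6 and 24 h, 3 mice per time point. Values are mean ± SD.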

[13] = test system: LNCaP; assay: Induction of androgen receptor degradation in human LNCaP cells at 100 nM pretreated with MG132 for 2 hrs followed by compound addition and 3 hrs by Western blot analysis; format: functional, cell-based; conditions: time 5.0 hrs
In short: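 LNCaP or VCaP cells pretreated 2 h with DMSO, ARi-12 (10 μM), thalidomide (10 μM), MG-132 (3 μM) or MLN4924 (0.5 μM), then given degrader at 100 nM for 3 h. AR measured by Western blot with GAPDH as loading control.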

[14] = target: T1, Cytochrome P450 1A2 (Homo sapiens, UniProt P05177); assay: Inhibition of CYP1A2 in human liver microsomes preincubated for 5 mins followed by NADPH addition and measured after 10 mins by LC/MS analysis; format: ADME, Microsome
T1 sequence (P05177 whole entry): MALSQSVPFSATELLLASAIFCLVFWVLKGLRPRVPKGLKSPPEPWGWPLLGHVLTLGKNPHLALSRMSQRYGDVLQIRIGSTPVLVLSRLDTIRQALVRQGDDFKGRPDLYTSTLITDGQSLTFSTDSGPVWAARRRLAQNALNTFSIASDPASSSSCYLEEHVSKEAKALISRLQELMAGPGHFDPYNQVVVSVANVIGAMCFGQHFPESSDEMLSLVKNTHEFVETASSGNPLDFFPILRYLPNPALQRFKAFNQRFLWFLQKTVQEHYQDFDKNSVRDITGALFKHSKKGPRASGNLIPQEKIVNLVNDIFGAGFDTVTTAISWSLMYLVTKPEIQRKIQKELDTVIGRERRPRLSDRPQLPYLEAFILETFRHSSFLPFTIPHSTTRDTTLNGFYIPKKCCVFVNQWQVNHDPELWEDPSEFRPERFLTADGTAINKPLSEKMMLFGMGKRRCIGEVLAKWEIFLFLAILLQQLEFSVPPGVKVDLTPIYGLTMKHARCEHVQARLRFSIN
In short: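 Human liver microsomes (0.2 mg/mL stock) in 0.1 M potassium phosphate pH 7.4, prewarmed 5 min at 37 °C with test compound. Phenacetin as substrate; reaction started with NADPH (8 mM stock) and run 10 min, in duplicate. α-Naphthoflavone as reference inhibitor; LC/MS read-out.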

[15] = Metabolic stability in human plasma assessed as half life at 1 uM measured upto 120 mins by LC-MS/MS analysis; format: ADME, cell-free; conditions: 2 h
In short: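 Compound at 1 μM final in pre-warmed plasma of each species, 37 °C for up to 2 h. ACN/IS quench at 0, 5, 15, 30, 60 and 120 min; LC/MS. Procaine as reference (benfluorex for rat). t1/2 = 0.693/slope of ln(fraction remaining) versus time.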

Cytochrome P450 2C9, sequence (P11712 whole entry): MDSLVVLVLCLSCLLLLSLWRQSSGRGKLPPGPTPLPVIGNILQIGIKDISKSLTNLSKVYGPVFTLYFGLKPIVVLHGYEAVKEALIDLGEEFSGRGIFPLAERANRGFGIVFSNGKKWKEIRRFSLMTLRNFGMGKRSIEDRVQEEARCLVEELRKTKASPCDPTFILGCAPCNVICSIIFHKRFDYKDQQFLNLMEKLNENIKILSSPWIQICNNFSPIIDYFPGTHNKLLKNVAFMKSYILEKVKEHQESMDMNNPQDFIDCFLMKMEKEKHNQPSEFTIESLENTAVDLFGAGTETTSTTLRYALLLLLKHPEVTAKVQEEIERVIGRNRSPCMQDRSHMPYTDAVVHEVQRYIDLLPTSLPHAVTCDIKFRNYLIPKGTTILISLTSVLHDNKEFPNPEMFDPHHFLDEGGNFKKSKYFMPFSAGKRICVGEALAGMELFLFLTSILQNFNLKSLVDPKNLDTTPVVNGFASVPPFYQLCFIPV
Voltage-gated inwardly rectifying potassium channel KCNH2, sequence (Q12809 whole entry): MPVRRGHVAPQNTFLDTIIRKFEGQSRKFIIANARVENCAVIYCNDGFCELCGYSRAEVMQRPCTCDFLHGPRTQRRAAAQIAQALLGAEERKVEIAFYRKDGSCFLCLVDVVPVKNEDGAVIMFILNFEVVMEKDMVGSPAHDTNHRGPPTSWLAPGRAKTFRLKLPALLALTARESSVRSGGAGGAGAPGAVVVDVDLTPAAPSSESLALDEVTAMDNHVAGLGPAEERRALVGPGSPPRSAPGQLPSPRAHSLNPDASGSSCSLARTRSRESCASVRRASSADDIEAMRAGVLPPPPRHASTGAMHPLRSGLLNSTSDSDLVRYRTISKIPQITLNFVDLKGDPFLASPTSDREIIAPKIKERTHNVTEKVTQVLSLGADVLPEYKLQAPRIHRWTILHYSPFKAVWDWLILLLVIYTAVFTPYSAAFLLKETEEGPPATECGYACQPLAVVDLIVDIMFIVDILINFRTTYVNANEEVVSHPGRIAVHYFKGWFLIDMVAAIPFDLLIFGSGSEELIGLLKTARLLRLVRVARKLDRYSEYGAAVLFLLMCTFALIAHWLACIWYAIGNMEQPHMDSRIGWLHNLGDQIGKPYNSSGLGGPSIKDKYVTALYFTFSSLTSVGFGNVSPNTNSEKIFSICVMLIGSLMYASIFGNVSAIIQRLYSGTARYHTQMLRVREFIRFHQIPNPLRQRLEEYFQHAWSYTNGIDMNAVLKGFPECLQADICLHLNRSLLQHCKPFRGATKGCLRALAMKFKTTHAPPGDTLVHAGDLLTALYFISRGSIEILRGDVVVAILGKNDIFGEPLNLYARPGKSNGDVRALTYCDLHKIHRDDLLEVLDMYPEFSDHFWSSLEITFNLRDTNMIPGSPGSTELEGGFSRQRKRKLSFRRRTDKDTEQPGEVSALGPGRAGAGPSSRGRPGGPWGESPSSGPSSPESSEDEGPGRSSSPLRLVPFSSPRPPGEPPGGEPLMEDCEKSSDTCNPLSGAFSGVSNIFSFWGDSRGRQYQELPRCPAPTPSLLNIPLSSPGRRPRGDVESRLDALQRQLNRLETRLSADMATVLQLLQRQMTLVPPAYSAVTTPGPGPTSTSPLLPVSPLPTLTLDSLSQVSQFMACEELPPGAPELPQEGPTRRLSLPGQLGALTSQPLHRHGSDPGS
Cytochrome P450 3A4, sequence (P08684 whole entry): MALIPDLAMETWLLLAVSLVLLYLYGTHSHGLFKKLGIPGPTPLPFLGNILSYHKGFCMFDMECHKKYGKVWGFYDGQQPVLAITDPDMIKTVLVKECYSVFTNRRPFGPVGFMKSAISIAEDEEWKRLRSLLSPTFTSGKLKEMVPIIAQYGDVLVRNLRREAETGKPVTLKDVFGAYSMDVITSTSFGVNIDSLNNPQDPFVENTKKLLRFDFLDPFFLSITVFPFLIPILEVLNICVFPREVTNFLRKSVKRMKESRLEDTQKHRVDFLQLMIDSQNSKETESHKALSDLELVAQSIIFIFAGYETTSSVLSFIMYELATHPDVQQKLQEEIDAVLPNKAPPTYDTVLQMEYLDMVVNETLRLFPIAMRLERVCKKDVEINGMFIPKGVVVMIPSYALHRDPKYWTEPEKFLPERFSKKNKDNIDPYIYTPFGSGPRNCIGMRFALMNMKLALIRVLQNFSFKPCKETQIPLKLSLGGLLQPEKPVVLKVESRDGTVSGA

For `C[C@H]1CC2(CCN(c3ccc(C(=O)N4CCN(C5CN(c6ccc7c(c6)C(=O)N(C6CCC(=O)NC6=O)C7=O)C5)CC4)cc3)CC2)CN1c1ccc(C#N)c(Cl)c1` (stereo not given in full), the concentration at 6 h [1] was 0.369 µg/mL, the IC50 [2] was greater than 10 µM and the IC50 [3] was greater than 30 µM. The IC50 [4] was 0.013 µM, the Activity [5] was “Active” and the Activity [6] was greater than 95%. For the same compound, the Activity [7] was 73%, the IC50 [8] was greater than 10 µM and the clearance [9] was 0.222 L/h/kg. For the same compound, the Activity [10] was “Active”, the Activity [11] was less than 5% and the concentration at 24 h [12] was 0.183 µg/mL. For the same compound, the Activity [13] was “inactive”, the IC50 [14] was greater than 10 µM and the t1/2 [15] was greater than 2 h.
